Test results reported in ChEMBL document CHEMBL1177686, “Constrained peptidomimetics as antiplasmodial falcipain-2 inhibitors” (Bioorg Med Chem, 2010).

What was measured:
[1] = target: T1, Falcipain 2 (Plasmodium falciparum) (UniProt Q9N6S8); assay: Ratio of Kinact to Ki for Plasmodium falciparum recombinant falcipain-2 after 10 min
T1 sequence (whole entry): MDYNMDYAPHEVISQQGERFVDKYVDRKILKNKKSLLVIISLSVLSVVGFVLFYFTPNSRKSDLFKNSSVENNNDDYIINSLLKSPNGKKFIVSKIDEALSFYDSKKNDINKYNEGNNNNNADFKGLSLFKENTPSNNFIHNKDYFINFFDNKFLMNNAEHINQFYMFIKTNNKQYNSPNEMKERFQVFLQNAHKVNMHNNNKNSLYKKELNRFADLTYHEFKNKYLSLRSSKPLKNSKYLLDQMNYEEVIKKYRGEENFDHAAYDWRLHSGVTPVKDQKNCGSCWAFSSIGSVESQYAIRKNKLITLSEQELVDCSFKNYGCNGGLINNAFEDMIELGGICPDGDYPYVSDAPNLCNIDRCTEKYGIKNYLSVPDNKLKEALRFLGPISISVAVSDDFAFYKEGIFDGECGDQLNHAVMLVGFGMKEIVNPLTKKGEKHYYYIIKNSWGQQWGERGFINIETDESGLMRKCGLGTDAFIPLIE

[2] = target: T2, Falcipain 2 (Plasmodium falciparum, UniProt Q9N6S8); assay: Inhibition of Plasmodium falciparum recombinant falcipain-2 after 10 min
T2 sequence (Q9N6S8 whole entry): T1 sequence (whole entry)

[3] = target: Rhodesain (Trypanosoma brucei rhodesiense, UniProt Q95PM0); assay: Inhibition of Trypanosoma brucei rhodesiense rhodesain after 10 mins
How it was run: (§1)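 Rhodesain with Cbz-Phe-Arg-AMC 10 µM in 100 mM sodium acetate pH 5.5, 10 mM DTT. Fluorescence (ex 365/em 460 nm) read continuously for 10 min at increasing inhibitor levels, duplicate runs. Kiapp and kinac from hyperbolic kobs fit, corrected to Ki using Km 0.9 µM. k2nd as kinac/Ki, or from kobs/[I] when linear. Dixon plot if time-independent.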

[4] = target: Rhodesain (Trypanosoma brucei rhodesiense) (UniProt Q95PM0); assay: Ratio of Kinact to Ki for Trypanosoma brucei rhodesiense rhodesain after 10 mins; how it was run: as §1
[5] = Selectivity ratio of Ki for Plasmodium falciparum recombinant falcipain-2 to Ki for Trypanosoma brucei rhodesiense rhodesain
[6] = test system: Plasmodium falciparum; assay: Antiplasmodial activity against Plasmodium falciparum FCBR infected in human erythrocytes assessed as parasite viability; format: functional, organism-based; settings: FCBR/Columbia
How it was run: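 P. falciparum FCBR kept in human A Rh+ erythrocytes, RPMI 1640 with 25 mM HEPES, 20 mM bicarbonate, 0.5% AlbuMAX I, 2.5% hematocrit, 37 °C, 94% N2/1% O2/5% CO2. Early-stage parasites plated at 1% parasitemia with compound (DMSO stock diluted 10-fold in 50% ethanol), 100-0.0488 µM, quadruplicates. Ethanol-only negative and 2 µM chloroquine positive controls. Viability assayed by a published method.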

[7] = target: Cathepsin B (Homo sapiens, UniProt P07858); assay: Inhibition of human cathepsin B
[8] = target: T3, Procathepsin L (Homo sapiens, UniProt P07711); assay: Inhibition of human cathepsin L
How it was run: (§2)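 Cathepsin L assay on Cbz-Phe-Arg-AMC 5 µM. […] Second-order constant k2nd taken as kinac/Ki.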
Target sequence in this assay (P07711 whole entry): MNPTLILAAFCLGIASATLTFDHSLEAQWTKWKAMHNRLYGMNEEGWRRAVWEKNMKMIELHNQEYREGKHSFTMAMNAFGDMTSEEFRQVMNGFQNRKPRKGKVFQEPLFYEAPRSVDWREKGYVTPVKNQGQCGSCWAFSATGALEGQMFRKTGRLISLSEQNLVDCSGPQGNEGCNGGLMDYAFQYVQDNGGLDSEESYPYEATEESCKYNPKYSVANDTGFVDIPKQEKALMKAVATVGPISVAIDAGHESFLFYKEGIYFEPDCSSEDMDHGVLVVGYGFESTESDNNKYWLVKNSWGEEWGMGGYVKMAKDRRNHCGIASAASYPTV

[9] = target: T3, Procathepsin L; assay: Ratio of Kinact to Ki for human cathepsin L; how it was run: as §2
Target sequence in this assay (P07711 114-333 limits assumed): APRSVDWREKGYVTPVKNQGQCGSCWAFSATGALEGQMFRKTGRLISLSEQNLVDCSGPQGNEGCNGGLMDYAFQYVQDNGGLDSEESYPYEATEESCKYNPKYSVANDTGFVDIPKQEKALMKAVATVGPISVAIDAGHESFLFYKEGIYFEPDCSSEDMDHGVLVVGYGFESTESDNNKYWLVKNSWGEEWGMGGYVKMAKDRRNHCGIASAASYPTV

Sequence of Rhodesain (Q95PM0 whole entry): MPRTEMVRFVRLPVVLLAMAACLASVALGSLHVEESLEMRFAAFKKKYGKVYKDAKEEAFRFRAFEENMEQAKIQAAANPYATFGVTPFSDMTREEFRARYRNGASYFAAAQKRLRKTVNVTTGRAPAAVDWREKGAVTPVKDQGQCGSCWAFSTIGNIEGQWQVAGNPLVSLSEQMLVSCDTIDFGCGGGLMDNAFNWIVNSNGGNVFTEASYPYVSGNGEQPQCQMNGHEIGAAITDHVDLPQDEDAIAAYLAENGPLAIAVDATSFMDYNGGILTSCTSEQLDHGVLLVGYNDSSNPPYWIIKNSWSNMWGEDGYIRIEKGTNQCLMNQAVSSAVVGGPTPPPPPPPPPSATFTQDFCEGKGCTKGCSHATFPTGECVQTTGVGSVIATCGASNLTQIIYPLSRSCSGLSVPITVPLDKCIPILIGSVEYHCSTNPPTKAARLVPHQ
Sequence of Rhodesain (Trypanosoma brucei rhodesiense) (Q95PM0 1-450): as the sequence (Q95PM0 whole entry) above

SMILES	Ratio [1]	Ki [2] [µM]	Ki [3] [µM]	Ratio [4]	Ratio Ki [5]	Activity [6]	Ki [7] [µM]	Ki [8] [µM]	Ratio [9]	IC50 [6] [µM]
CC(C)C[C@H](NC(=O)[C@H]1O[C@@H]1C(=O)O)C(=O)NCCCCN=C(N)N	1.59e+06									
COC(=O)/C=C/CNC(=O)CN1C(=O)[C@@H](COC(=O)Nc2ccc(Cl)cc2C(F)(F)F)N=C(c2ccccc2)c2ccccc21	3.57e+06	0.017	0.81	34600	5					
CCCCNC(=O)OC[C@H]1N=C(c2ccccc2)c2ccccc2N(CC(=O)NC/C=C/C(=O)OC)C1=O		> 100			5	Dose-dependent effect	20.4	2.7	9400	
COC(=O)/C=C/[C@H](CC(C)C)NC(=O)CN1C(=O)[C@@H](COC(=O)Nc2ccc(Cl)cc2C(F)(F)F)N=C(c2ccccc2)c2ccccc21	18000	2.22	0.87	36000	5		39.1	> 150		26.9
COC(=O)/C=C/CNC(=O)CN1C(=O)[C@@H](COC(=O)Nc2cccc3ccccc23)N=C(c2ccccc2)c2ccccc21		3.48	0.93		5		25	12.2	6400	17.6
COC(=O)/C=C/CNC(=O)CN1C(=O)[C@@H](COC(=O)Nc2ccc(Cl)cc2C(F)(F)F)N=C(c2ccc(OC)cc2)c2ccccc21		> 100			5		10.9	59.9		
C=CCNC(=O)CN1C(=O)[C@@H](CO)N=C(c2ccccc2)c2ccccc21					5	Dose-dependent effect				
COC(=O)/C=C/CNC(=O)CN1C(=O)[C@@H](COC(=O)Nc2ccc(OC)cc2)N=C(c2ccccc2)c2ccccc21		15.1	4.3		5		2.23	12	12500	33.1
COC(=O)/C=C/CNC(=O)CN1C(=O)[C@@H](COC(=O)NC2CCCCC2)N=C(c2ccccc2)c2ccccc21		89			5	Dose-dependent effect	12.4	76.5		
COC(=O)/C=C/CNC(=O)CN1C(=O)[C@@H](COC(=O)Nc2ccc(Cl)cc2C(F)(F)F)N=C(c2ccccc2)c2cc(Cl)ccc21	76000	0.46	0.087	220000	5		6.1	29.8		28.9
COC(=O)/C=C/CNC(=O)CN1C(=O)[C@@H](COC(=O)Nc2ccc(Cl)cc2C(F)(F)F)N=C(c2ccc(Br)cc2)c2ccccc21	24500	1.56	0.47	46000	5		> 150	> 150		6.33
COC(=O)/C=C/CNC(=O)CN1C(=O)[C@@H](COC(=O)NC23CC4CC(CC(C4)C2)C3)N=C(c2ccccc2)c2ccccc21	1.16e+06	0.014	0.0026	4.62e+06	5		13.7	65	550	10.7
